High-throughput results as filed in PubChem BioAssay.
Bfl-1 A1 inh = caspase 3/7 activation in MEF A1-2A-BIM cells, primary screen, A1 inhibitor project, cell-based, luminescence, HTS. Caspase-Glo 3/7 luminescence, 3 h; percent of clofoctol response, vehicle zero. caspase activation, % (test concentration not listed). 330,000 compounds, 0.066% hits. AID 2462, 2010;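 active = over half of replicate activation scores above 10%, or exactly half above 10 with the replicate mean above 10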
Tb MetRS inh = T. brucei MetRS inhibitors, primary screen, biochemical, luminescence | methionyl-tRNA synthetase (Trypanosoma brucei brucei) | purified T. brucei MetRS, ATP depletion, Kinase-Glo luminescence | inhibition, % at 11.9 µM | 360,000 compounds, 0.4% hits | AID 624268, 2012;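 active = inhibition above a per-plate cutoff of the control wells' mean inhibition plus 3 SD, cut at about 5.5% in these data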
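Test system – parasite MetRS enzyme · Reagent – substrates ATP, L-methionine and bulk Escherichia coli tRNA · Doses – 11.9 µM compound single dose, 0.9% DMSO · Times – 15 min enzyme-compound preincubation, 2 h reaction, 10 min detection, 25 °C · Signal – Kinase-Glo luminescence, ATP depletion format · Controls – DMSO-only wells as low control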
MT1-MMP act inh = blockers of MT1-MMP proenzyme processing, primary screen, HT1080 RFP-PRO-GFP cells, GFP/RFP fluorescence; 360,000 compounds, 0.061% hits; Matrix metalloproteinase-14 (Homo sapiens), P50281; GFP/RFP ratio fluorescence, overnight; percent of plate control window, DMSO zero; GFP/RFP ratio change, % at 20 µM; AID 651647, 2012;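 active = GFP/RFP ratio change of at least 30% with cell ATP level not reduced by more than half and red fluorescence within 50% of control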
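Assay system – RFP-PRO-GFP reporter HT1080 cells · Compound dosing – single dose of 20 µM compound, 1% DMSO final · Incubation – overnight compound exposure at 37 °C · Measure – GFP/RFP fluorescence ratio · Benchmarks – DMSO wells and RFP-L50D-GFP cells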
SKN-1 block = suppressors of acrylamide-induced Pgst-4::GFP reporter in worms, primary screen, SKN-1 inhibitor project, whole organism, uHTS, GFP/RFP fluorescence ratio, strain VP596; C. elegans VP596 Pgst-4::GFP/RFP ratio, 24 h; inhibition, % at 21.8 µM; AID 624304, 2012; 360,000 compounds, 0.49% hits;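 active = interference check ratio from 0.5 to 1.5 plus GFP to RFP signal ratio inhibition reaching or exceeding a fixed threshold, cut at about 30% in these data, passing the limit was not always enough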
NPR1 activator = GC-A stimulated cGMP production enhancers – HEK293 GC-A cells, cGMP TR-FRET, EC30 ANP, primary screen; Atrial natriuretic peptide receptor 1 (Homo sapiens), P16066; 0% at EC30 ANP, 100% saturating ANP; activation, % at 10 µM; 370,000 compounds, 0.14% hits; AID 1671463, 2021; in the data active = activation above about 40%
GC-B act = human GC-B receptor activators, primary screen, HEK293 GC-B cells, cGMP TR-FRET, EC30 CNP. activation, % at 10 µM. 0% at EC30 CNP, 100% saturating CNP. 370,000 compounds, 0.11% hits;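 active = activation at 10 µM reaching about 35% in either raw or pattern-adjusted values, limit read from the data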
Target sequence (P20594 whole entry, looked up): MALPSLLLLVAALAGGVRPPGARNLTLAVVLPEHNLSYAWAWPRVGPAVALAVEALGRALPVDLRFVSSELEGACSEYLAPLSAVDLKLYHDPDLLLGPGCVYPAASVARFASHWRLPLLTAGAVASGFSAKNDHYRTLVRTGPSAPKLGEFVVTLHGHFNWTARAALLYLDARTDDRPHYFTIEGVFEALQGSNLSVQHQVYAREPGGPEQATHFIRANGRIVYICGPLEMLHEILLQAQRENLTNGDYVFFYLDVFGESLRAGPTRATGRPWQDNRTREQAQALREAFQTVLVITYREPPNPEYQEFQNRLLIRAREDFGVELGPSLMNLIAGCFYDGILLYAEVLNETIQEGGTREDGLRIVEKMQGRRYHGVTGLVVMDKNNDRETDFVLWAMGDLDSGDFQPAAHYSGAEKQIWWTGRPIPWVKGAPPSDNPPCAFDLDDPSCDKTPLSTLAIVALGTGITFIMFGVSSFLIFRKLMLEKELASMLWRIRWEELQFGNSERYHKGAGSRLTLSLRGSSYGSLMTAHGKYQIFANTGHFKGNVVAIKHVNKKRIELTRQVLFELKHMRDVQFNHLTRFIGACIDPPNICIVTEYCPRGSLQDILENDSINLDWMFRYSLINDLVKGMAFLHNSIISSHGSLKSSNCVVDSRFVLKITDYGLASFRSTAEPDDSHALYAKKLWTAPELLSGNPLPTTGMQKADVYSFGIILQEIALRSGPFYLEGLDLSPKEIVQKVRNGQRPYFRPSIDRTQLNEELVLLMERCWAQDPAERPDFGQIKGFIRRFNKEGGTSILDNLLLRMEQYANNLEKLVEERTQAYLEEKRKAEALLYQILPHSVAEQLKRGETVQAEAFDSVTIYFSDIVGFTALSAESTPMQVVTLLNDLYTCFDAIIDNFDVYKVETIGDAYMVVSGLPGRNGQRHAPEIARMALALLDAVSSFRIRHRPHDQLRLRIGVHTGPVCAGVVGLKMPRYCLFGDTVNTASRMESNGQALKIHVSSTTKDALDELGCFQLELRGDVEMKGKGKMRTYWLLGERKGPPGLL
A number is an active result; i = inactive; nt = no result given. Compounds with a hit are over-represented: about 1.1% of the library has one in this group of screens.

SMILES	Bfl-1 A1 inh	Tb MetRS inh	MT1-MMP act inh	SKN-1 block	NPR1 activator	GC-B act
COc1cc2ccccc2cc1C(=O)Nc1cc(C)ccn1	i	i	i	i	i	i
Nc1cccc2c1C(=O)c1ccc(Cl)cc1C2=O	nt	i	i	46	i	i
Cc1ccc2c(c1)c(C)c(C)n2CC(O)CN1CCOCC1 (stereo not drawn)	i	i	i	39.3	i	i
Cn1ncc2c(NCCc3ccccc3)nc(Cl)nc21	nt	i	i	35	i	i
O=C(/C=C\Nc1ccccn1)c1ccccc1	i	i	i	61	i	i
CC(C)CCN(C(=O)c1ccncc1)c1c(N)n(Cc2ccccc2)c(=O)[nH]c1=O	i	i	i	i	i	i
COc1ccc(/C=N/c2oc(C)c(C)c2C#N)c(OC)c1	i	i	i	i	i	i
CCn1c(SCC(=O)Nc2nccs2)nnc1-c1cc2cccc(OC)c2o1	nt	i	i	i	i	i
CCOc1ccc(N(C(=O)Cn2nnc3ccccc32)C(C(=O)NC(C)(C)CC)c2cccn2C)cc1 (stereo not drawn)	i	i	i	i	i	i
CCOc1ccc(NC(=O)c2cn(-c3ccc(OCC)cc3)c(=O)c3cc(OC)c(OC)cc23)cc1	i	i	i	i	i	i
Cc1ncc(N=Nc2ccccc2Cl)c(-c2ccccc2)n1	i	i	i	i	i	i
CCc1ccc(OCc2cnc(Cl)s2)cc1	i	i	i	i	i	i
COCCNC(=O)/C(C#N)=C/c1cccc(/C=C(\C#N)C(=O)NCCOC)c1	i	i	i	i	42.2	i
c1cc2ccn(CC3CC3)c2cc1-c1ccc2ccn(CC3CC3)c2c1	nt	nt	nt	nt	i	38
COc1ccc(S[C@]2(C(=O)N(C)C)CC(=O)N(c3ccccc3)[C@@H]2c2ccc(OC)cc2)cc1	nt	nt	nt	nt	i	i
N#CC1=C(N)Oc2cc(O)ccc2C1c1ccccc1 (stereo not drawn)	i	i	i	i	57	i
CCCC(=O)NCCc1cc2cc(C)c(C)cc2[nH]c1=O	nt	i	i	i	i	i
Cc1cccc(CC(=O)NCCn2c(C)cc3ccccc32)c1	i	i	i	38	i	i
CCOc1ccc(CCNC(=O)c2cc3sccc3n2CC)cc1OC	nt	nt	nt	nt	i	i
Cc1ccc([C@@H]2[C@@H]3C(=O)N(c4ccccc4)C(=O)[C@@H]3[C@]3(C)C(=O)N(Cc4ccc(-c5ccccc5)cc4)CC(=O)N23)o1	i	i	i	i	49	i
CCn1c(SCC(=O)NC2CCCCC2)nnc1-c1cc2cccc(OC)c2o1	i	i	i	45	i	i
COc1ccc(-c2cn(-c3ccc(C)cc3)c(=O)n2CC(=O)Nc2ccc(OC)cc2OC)cc1	i	i	i	38	i	i
C=CCN1C(=O)CSC1=Nc1ccc(C(=O)O)cc1	i	i	i	i	i	i
CCCC(c1nnnn1Cc1ccco1)N1CCN(C2CCCC2)CC1 (stereo not drawn)	i	i	i	i	i	i
COc1ccccc1N1CCN(CCC(=O)Nc2ccc3c(c2)OCO3)CC1	i	i	i	48	i	i
SMILES	Bfl-1 A1 inh	Tb MetRS inh	MT1-MMP act inh	SKN-1 block	NPR1 activator	GC-B act
COC(=O)[C@]1(CNS(=O)(=O)C2CC2)CC(=O)N(C)[C@@H]1c1ccccc1	nt	nt	nt	nt	i	i
COC(=O)c1c(NC(=S)NN2CCN(C)CC2)sc2c1CCC(C)C2 (stereo not drawn)	i	i	i	35	i	i
Cc1c(C(=O)NCc2ccc3c(c2)cc(C)n3C)cccc1[N+](=O)[O-]	nt	i	i	i	i	i
CC(C)[C@H](NC(=O)[C@@H]1CCCN1)C(=O)N1CCC2CCN(S(=O)(=O)c3ccccc3)CC21 (stereo partly drawn)	nt	nt	nt	nt	i	i
CCc1nnc(NC(=O)CSc2nnc(COc3cccc(C)c3)o2)s1	i	i	i	54	i	i
CCCC1(C(=O)OCC)NC(c2ccc(N(C)C)cc2)C2C(=O)N(c3ccccc3)C(=O)C21 (stereo not drawn)	i	i	i	38	i	i
O=C1[C@@H]2Cc3c([nH]c4ccccc34)C(c3ccc(Cl)cc3)N2C(=O)CN1CCO (stereo partly drawn)	i	6.0	i	i	i	i
COc1cc(/C(C)=N\NC(N)=S)cc(OC)c1OC	i	i	i	i	i	i
COc1ccc(NC(=O)N2CCC(c3nc4ccc(Cl)cc4[nH]3)CC2)cc1OC	nt	nt	nt	nt	i	i
CCCCCn1cnc2sc(-c3ccccc3)cc2c1=O	i	i	i	40	i	i
C=CCc1cccc(CNc2nc3ccccc3n2CC)c1O	i	40	i	i	i	i
FC(F)(F)c1ccc2nc(CNc3nc(N4CCOCC4)nc4c3ncn4-c3ccsc3)[nH]c2c1	nt	nt	nt	nt	i	i
CCCc1nc(C)c2c(=O)[nH]c(-c3cc(S(=O)(=O)N4CCN(CC)CC4)ccc3OCC)nn12	i	i	i	i	53	65
COCCN(C(=O)/C=C/c1cccc([N+](=O)[O-])c1)c1c(N)n(Cc2ccccc2)c(=O)[nH]c1=O	i	i	i	i	i	i
Cc1ccc(C)c(NC(=S)NC(NC(=O)Cc2cccc3ccccc23)C(Cl)(Cl)Cl)c1 (stereo not drawn)	11.6	i	i	i	i	i
Cc1ccc(-n2c(SCC(=O)N/N=C/C=C\c3ccccc3[N+](=O)[O-])nnc2-c2ccccc2)cc1	nt	nt	nt	nt	i	i
COc1ccc(Cn2cc(COC(=O)NCC(C)C)nn2)cc1	nt	nt	nt	nt	i	i
O=C(/C=C/c1cccc(F)c1)c1ccc(N2CCOCC2)cc1	i	i	i	i	i	i
O=C(Nc1ccc(Br)cc1Cl)c1cnccn1	i	i	i	61	i	i
Cc1ccc2cc3c(NC(=O)c4cccnc4)nn(C)c3nc2c1	i	i	i	40	nt	nt
Cc1ccc(Nc2nc(-c3cccs3)cs2)nc1	i	i	i	46	i	i
Cc1csc2nc(CNS(=O)(=O)c3ccc4c(c3)CCCC4)cn12	i	i	i	36	i	i
COC(=O)[C@]12C[C@H](CC(=O)NCc3ccccc3)C(=O)N(Cc3cccc4ccccc34)C1=C[C@H](C1CCCC1)O[C@@H]2C	nt	nt	nt	nt	i	i
O=C1C=C(c2ccc3[nH]ccc3c2)C[C@@H](c2ccc(F)cc2)C1	i	i	i	i	i	36
CSc1nc2c(=O)[nH]cnc2s1	nt	nt	nt	nt	i	i
SMILES	Bfl-1 A1 inh	Tb MetRS inh	MT1-MMP act inh	SKN-1 block	NPR1 activator	GC-B act
COc1cccc(/C=N/N2C(=O)CSC2=S)c1O	i	i	i	i	i	i
O=C(Nc1ccccc1)C1=C[C@@H](C2CC2)C[C@@H](OCc2ccc(CO)cc2)O1	i	i	i	i	i	i
O=C(/C(C=Nc1cccc(C(F)(F)F)c1)=C(/O)c1ccco1)C(F)(F)F	i	i	i	i	i	i
CCCCOCCCNC(=O)C[C@@H]1C(=O)N2CCCC3=C2[C@@]1(C(=O)OC)CCCC3	nt	nt	nt	nt	i	i
CN(C)S(=O)(=O)c1cccc(C(=O)N/N=C\c2ccnc3ccccc23)c1	nt	nt	nt	nt	i	i
Cc1ccc(NC(=O)CN(C)C(=O)CSc2ccccc2F)cc1	i	i	i	i	i	i
O=C(NNc1c2ccccc2nc2ccccc12)c1ccc(O)cc1O	i	i	i	i	i	i
